Measurements published in ChEMBL document CHEMBL1156652, “Antiurolithic effect of lupeol and lupeol linoleate in experimental hyperoxaluria” (J Nat Prod, 2008).
Activity calls are given as the source filed them.

Key:
Rattus norvegicus [1] = test: Effect on superoxide dismutase activity in kidney of Wistar rat assessed per mg of protein at 50 mg/kg/day, po for 28 days; assay type: functional
In short: (§1)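 Normal male Wistar rats, no ethylene glycol, dosed orally at 50 mg/kg body wt/day for 28 days. Kidney homogenate, 10% in 0.01 M Tris-HCl pH 7.4. SOD unit defined as 50% inhibition of pyrogallol autoxidation; CAT as µmol H2O2 utilized/min. GSH, vitamins C and E as µg/mg protein. Protein by Lowry. Mean ± SEM, 6 rats/group.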

Rattus norvegicus [2] = test: Increase in catalase activity in kidney of ethylene glycol-induced hyperoxaluria Wistar rat model assessed per mg of protein at 50 mg/kg/day, po for 28 days; assay type: functional
In short: (§2)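 Ethylene glycol-hyperoxaluric male Wistar rats (0.75% in drinking water, 28 days), co-dosed orally at 50 mg/kg body wt/day. Kidney homogenate, 10% in 0.01 M Tris-HCl pH 7.4. SOD unit defined as 50% inhibition of pyrogallol autoxidation; CAT as µmol H2O2 utilized/min. GSH, vitamins C and E as µg/mg protein. Mean ± SEM, 6 rats/group.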

Rattus norvegicus [3] = test: Effect on catalase activity in kidney of Wistar rat assessed per mg of protein at 50 mg/kg/day, po for 28 days; assay type: functional; in short: as §1
Rattus norvegicus [4] = test: Increase in glutathione peroxidase activity in kidney of ethylene glycol-induced hyperoxaluria Wistar rat model assessed per mg of protein at 50 mg/kg/day, po for 28 days; assay type: functional; in short: as §2
Rattus norvegicus [5] = test: Effect on glutathione peroxidase activity in kidney of Wistar rat assessed per mg of protein at 50 mg/kg/day, po for 28 days; assay type: functional; in short: as §1
Rattus norvegicus [6] = test: Increase in glutathione level in kidney of ethylene glycol-induced hyperoxaluria Wistar rat model assessed per mg of protein at 50 mg/kg/day, po for 28 days; assay type: functional; in short: as §2
Rattus norvegicus [7] = test: Effect on glutathione level in kidney of Wistar rat assessed per mg of protein at 50 mg/kg/day, po for 28 days; assay type: functional; in short: as §1
Rattus norvegicus [8] = test: Increase in vitamin C level in kidney of ethylene glycol-induced hyperoxaluria Wistar rat model assessed per mg of protein at 50 mg/kg/day, po for 28 days; assay type: functional; in short: as §2
Rattus norvegicus [9] = test: Effect on vitamin C level in kidney of Wistar rat assessed per mg of protein at 50 mg/kg/day, po for 28 days; assay type: functional; in short: as §1
Rattus norvegicus [10] = test: Increase in vitamin E level in kidney of ethylene glycol-induced hyperoxaluria Wistar rat model assessed per mg of protein at 50 mg/kg/day, po for 28 days; assay type: functional; in short: as §2
Rattus norvegicus [11] = test: Effect on vitamin E level in kidney of Wistar rat assessed per mg of protein at 50 mg/kg/day, po for 28 days; assay type: functional; in short: as §1
Rattus norvegicus [12] = test: Reduction in ascorbate-induced lipid peroxidation levels in kidney of ethylene glycol-induced hyperoxaluria Wistar rat model assessed as malondialdehyde release per mg of protein at 50 mg/kg/day, po for 28 days; assay type: functional
In short: (§3)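 Male Wistar rats given 0.75% ethylene glycol in drinking water for 28 days, with drug orally at 50 mg/kg body wt/day throughout. Kidney homogenized 10% in ice-cold 0.01 M Tris-HCl, pH 7.4. Lipid peroxidation read as malondialdehyde released, with 10 mM ferrous sulfate or 0.2 mM ascorbate as inducer. Mean ± SEM, 6 rats/group.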

Rattus norvegicus [13] = test: Effect on ascorbate-induced lipid peroxidation levels in kidney of Wistar rat assessed as malondialdehyde release per mg of protein at 50 mg/kg/day, po for 28 days; assay type: functional
In short: (§4)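 Normal male Wistar rats (120 ± 20 g), no ethylene glycol, given drug orally at 50 mg/kg body wt/day for 28 days. Kidney homogenized 10% in ice-cold 0.01 M Tris-HCl, pH 7.4. Lipid peroxidation read as malondialdehyde released, with 10 mM ferrous sulfate or 0.2 mM ascorbate as inducer. Mean ± SEM, 6 rats/group.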

Rattus norvegicus [14] = test: Reduction in ferrous sulfate-induced lipid peroxidation levels in kidney of ethylene glycol-induced hyperoxaluria Wistar rat model assessed as malondialdehyde release per mg of protein at 50 mg/kg/day, po for 28 days; assay type: functional; in short: as §3
Rattus norvegicus [15] = test: Effect on ferrous sulfate-induced lipid peroxidation levels in kidney of Wistar rat assessed as malondialdehyde release per mg of protein at 50 mg/kg/day, po for 28 days; assay type: functional; in short: as §4
Rattus norvegicus [16] = test: Protective effect in kidney of ethylene glycol-induced hyperoxaluria Wistar rat model assessed as normal glomerulus/tubule at 50 mg/kg/day, po for 28 days; assay type: functional, organism-based
In short: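 Hyperoxaluria induced with 0.75% ethylene glycol in drinking water for 28 days, with concurrent oral dosing at 50 mg/kg body wt/day. Kidney portions fixed in 10% formalin, stained with hematoxylin and eosin, and examined by light microscopy for glomeruli, tubules, crystal deposits and infiltration.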

Rattus norvegicus [17] = test: Nephrotoxicity in Wistar rat at 50 mg/kg/day, po for 28 days; assay type: toxicity, organism-based; set-up: route oral; settings: in vivo, 672 h
In short: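 Male Wistar rats (120 ± 20 g), six per group, dosed orally once daily for 28 days, alone or alongside 0.75% ethylene glycol in drinking water to induce hyperoxaluria. After decapitation, kidneys were homogenized (10%) in ice-cold 0.01 M Tris-HCl pH 7.4 for ALP and γ-GT assays, or formalin-fixed, H&E-stained and examined by light microscopy. Data reported as mean ± SEM.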

Rattus norvegicus [18] = test: Renoprotective effect in ethylene glycol-hyperoxaluria Wistar rat model assessed as increase in renal alkaline phosphatase activity per mg of protein at 50 mg/kg/day, po for 28 days; assay type: functional
In short: (§5)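 Ethylene glycol given at 0.75% in drinking water for 28 days to male Wistar rats, with concurrent oral dosing at 50 mg/kg body wt/day. Kidney homogenate in 0.01 M Tris-HCl pH 7.4. ALP read as phenol liberated from disodium phenyl phosphate, Folin colour at alkaline pH; γ-GT as p-nitroaniline liberated/min/mg protein. Mean ± SEM, 6 rats/group.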

Rattus norvegicus [19] = test: Effect on renal alkaline phosphatase activity in Wistar rat assessed per mg of protein at 50 mg/kg/day, po for 28 days; assay type: functional
In short: (§6)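 Normal male Wistar rats, no ethylene glycol, dosed orally at 50 mg/kg body wt/day for 28 days. Kidney homogenate in 0.01 M Tris-HCl pH 7.4. ALP read as phenol liberated from disodium phenyl phosphate, Folin colour at alkaline pH; γ-GT as p-nitroaniline liberated/min/mg protein. Mean ± SEM, 6 rats/group.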

Rattus norvegicus [20] = test: Renoprotective effect in ethylene glycol-hyperoxaluria Wistar rat model assessed as increase in renal gamma glutamyl transferase activity mg of protein at 50 mg/kg/day, po for 28 days; assay type: functional; in short: as §5
Rattus norvegicus [21] = test: Effect on renal gamma glutamyl transferase activity in Wistar rat assessed mg of protein at 50 mg/kg/day, po for 28 days; assay type: functional; in short: as §6
Rattus norvegicus [22] = test: Reduction of lactate dehydrogenase activity in liver of ethylene glycol-induced hyperoxaluria Wistar rat model assessed per mg of protein at 50 mg/kg/day, po for 28 days; assay type: functional
In short: (§7)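 Hyperoxaluria produced with 0.75% ethylene glycol in drinking water for 28 days, with concurrent oral dosing at 50 mg/kg body wt/day. Liver and kidney homogenized 10% in ice-cold 0.01 M Tris-HCl pH 7.4. LDH assayed with glyoxylate as substrate; GAO and XO by published methods. Mean ± SEM, 6 rats/group.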

Rattus norvegicus [23] = test: Effect on lactate dehydrogenase activity in liver of Wistar rat assessed per mg of protein at 50 mg/kg/day, po for 28 days; assay type: functional
In short: (§8)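 Normal male Wistar rats, no ethylene glycol, given oral dosing at 50 mg/kg body wt/day for 28 days. Liver and kidney homogenized 10% in ice-cold 0.01 M Tris-HCl pH 7.4. LDH assayed with glyoxylate as substrate; GAO and XO by published methods. Mean ± SEM, 6 rats/group.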

Rattus norvegicus [24] = test: Reduction of xanthine oxidase activity in liver of ethylene glycol-induced hyperoxaluria Wistar rat model assessed per mg of protein at 50 mg/kg/day, po for 28 days; assay type: functional; in short: as §7
Rattus norvegicus [25] = test: Effect on xanthine oxidase activity in liver of Wistar rat assessed per mg of protein at 50 mg/kg/day, po for 28 days; assay type: functional; in short: as §8
Rattus norvegicus [26] = test: Reduction of glycolic acid oxidase activity in liver of ethylene glycol-induced hyperoxaluria Wistar rat model assessed per mg of protein at 50 mg/kg/day, po for 28 days; assay type: functional; in short: as §7
Rattus norvegicus [27] = test: Effect on glycolic acid oxidase activity in liver of Wistar rat assessed per mg of protein at 50 mg/kg/day, po for 28 days; assay type: functional; in short: as §8
Rattus norvegicus [28] = test: Reduction of lactate dehydrogenase activity in kidney of ethylene glycol-induced hyperoxaluria Wistar rat model assessed per mg of protein at 50 mg/kg/day, po for 28 days; assay type: functional; in short: as §7
Rattus norvegicus [29] = test: Effect on lactate dehydrogenase activity in kidney of Wistar rat assessed per mg of protein at 50 mg/kg/day, po for 28 days; assay type: functional; in short: as §8
Rattus norvegicus [30] = test: Reduction of xanthine oxidase activity in kidney of ethylene glycol-induced hyperoxaluria Wistar rat model assessed per mg of protein at 50 mg/kg/day, po for 28 days; assay type: functional; in short: as §7
Rattus norvegicus [31] = test: Effect on xanthine oxidase activity in kidney of Wistar rat assessed per mg of protein at 50 mg/kg/day, po for 28 days; assay type: functional; in short: as §8
Rattus norvegicus [32] = test: Increase in superoxide dismutase activity in kidney of ethylene glycol-induced hyperoxaluria Wistar rat model assessed per mg of protein at 50 mg/kg/day, po for 28 days; assay type: functional; in short: as §2

| Structure (SMILES) | Activity (Rattus norvegicus [1]) | Activity (Rattus norvegicus [2]) [µmol/min] | Activity (Rattus norvegicus [3]) [µmol/min] | Activity (Rattus norvegicus [4]) [µg/min] | Activity (Rattus norvegicus [5]) [µg/min] | Activity (Rattus norvegicus [6]) [µg] | Activity (Rattus norvegicus [7]) [µg] | Activity (Rattus norvegicus [8]) [µg] | Activity (Rattus norvegicus [9]) [µg] | Activity (Rattus norvegicus [10]) [µg] | Activity (Rattus norvegicus [11]) [µg] | Activity (Rattus norvegicus [12]) [nmol] | Activity (Rattus norvegicus [13]) [nmol] | Activity (Rattus norvegicus [14]) [nmol] | Activity (Rattus norvegicus [15]) [nmol] | Activity (Rattus norvegicus [16]) | Activity (Rattus norvegicus [17]) | Activity (Rattus norvegicus [18]) [µmol/min] | Activity (Rattus norvegicus [19]) [µmol/min] | Activity (Rattus norvegicus [20]) [nmol/min] | further results |
| --- | --- | --- | --- | --- | --- | --- | --- | --- | --- | --- | --- | --- | --- | --- | --- | --- | --- | --- | --- | --- | --- |
| C=C(C)[C@@H]1CC[C@]2(C)CC[C@]3(C)C(CC[C@@H]4[C@@]5(C)CC[C@H](OC(=O)CCCCCCC/C=C/C/C=C/CCCCC)C(C)(C)[C@@H]5CC[C@]43C)[C@@H]12 (some centres undefined) [LUPEOL LINOLEATE] | 5 | 155.3 | 164.9 | 8.01 | 8.32 | 4.59 | 4.76 | 1.74 | 1.89 | 0.97 | 1.06 | 4.95 | 4.45 | 13.38 | 12.2 | Active | Non-toxic | 1.65 | 1.68 | 8.62 | Activity (Rattus norvegicus [21]): 8.79 nmol/min; Activity (Rattus norvegicus [22]): 2.39; Activity (Rattus norvegicus [23]): 2.33; Activity (Rattus norvegicus [24]): 1.39; Activity (Rattus norvegicus [25]): 1.28; Activity (Rattus norvegicus [26]): 3.12 nmol; Activity (Rattus norvegicus [27]): 2.75 nmol; Activity (Rattus norvegicus [28]): 2.26; Activity (Rattus norvegicus [29]): 2.01; Activity (Rattus norvegicus [30]): 0.97; Activity (Rattus norvegicus [31]): 0.9; Activity (Rattus norvegicus [32]): 4.82 |
| C=C(C)[C@@H]1CC[C@]2(C)CC[C@]3(C)[C@H](CC[C@@H]4[C@@]5(C)CC[C@H](O)C(C)(C)[C@@H]5CC[C@]43C)[C@@H]12 [LUPEOL] | 5.04 | 141.6 | 164.2 | 7.11 | 8.31 | 4.27 | 4.75 | 1.6 | 1.86 | 0.91 | 1.04 | 5.11 | 4.5 | 15.11 | 12.14 | Active | Non-toxic | 1.53 | 1.72 | 8.28 | Activity (Rattus norvegicus [21]): 8.73 nmol/min; Activity (Rattus norvegicus [22]): 2.42; Activity (Rattus norvegicus [23]): 2.35; Activity (Rattus norvegicus [24]): 1.54; Activity (Rattus norvegicus [25]): 1.31; Activity (Rattus norvegicus [26]): 3.61 nmol; Activity (Rattus norvegicus [27]): 2.77 nmol; Activity (Rattus norvegicus [28]): 2.41; Activity (Rattus norvegicus [29]): 2.05; Activity (Rattus norvegicus [30]): 1.09; Activity (Rattus norvegicus [31]): 0.93; Activity (Rattus norvegicus [32]): 4.67 |
